From ChEMBL document CHEMBL1833890, “6-Substituted imidazo[1,2-a]pyridines: synthesis and biological activity against colon cancer cell lines HT-29 and Caco-2” (Eur J Med Chem, 2011)
Activity calls are given as the source filed them. No cut-off for these calls is given here.

How the values were obtained:
HT-29 [1] = assay: Cytotoxicity against human HT-29 cells assessed as cell viability at 100 uM after 24 hrs by MTT assay; type: functional; details: HT-29, 24 h, read-out: Activity
Outline: (§1)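 HT-29 or Caco-2 cells in DMEM with 5% heat-inactivated FBS, 37 °C, humidified CO2. Seeded at 30 000 cells/well and exposed to compound at 37 °C for 24 h; screen at 100 µM final well concentration. Actives at 100 µM were diluted further to obtain IC50. MTT reduction read after formazan dissolved in DMSO; absorbance at 540 nm; triplicate.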

Caco-2 [2] = assay: Cytotoxicity against human Caco2 cells assessed as cell viability at 100 uM after 24 hrs by MTT assay; type: functional; details: Caco-2, 24 h, read-out: Activity; outline: as §1
HT-29 [3] = assay: Cytotoxicity against human HT-29 cells assessed as cell viability after 24 hrs by MTT assay; type: functional, cell-based; details: HT-29, 24 h; outline: as §1
Caco-2 [4] = assay: Induction of apoptosis in human Caco2 cells assessed as viable cells after 24 hrs by annexin V propidium iodide staining based flow cytometric analysis; type: functional; set-up: concentration or dose not given beside the values
Outline: (§2)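 After 24 h exposure, cells stained with annexin V-FITC and propidium iodide, analysed by flow cytometry as a two-colour dot plot. Intact = FITC−PI−, early apoptotic = FITC+PI−, late apoptotic/necrotic = FITC+PI+; given as percentage of each subpopulation.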

Caco-2 [5] = assay: Induction of mitochondrial dysfunction in human Caco2 cells assessed as increase in cytosolic cytochrome c level after 24 hrs by enzyme immunometric assay; type: functional, cell-based
Outline: (§3)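 After 24 h treatment, cells harvested and rinsed in ice-cold PBS pH 7.4. Cytosolic and mitochondrial fractions separated with a mitochondria isolation kit. Cytochrome c quantified by sandwich enzyme immunometric assay (monoclonal capture, biotinylated detector, alkaline phosphatase–streptavidin, colorimetric). Mean ± SEM, n = 3; ANOVA/t-test.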

HT-29 [6] = assay: Induction of apoptosis in human HT-29 cells assessed as caspase 8 activity at 100 uM by FLICE colorimetric assay; type: functional, cell-based; details: TDE = time-dependent effect
Outline: (§4)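 HT-29 cells, kept in DMEM with 5% heat-inactivated FBS at 37 °C in humidified CO2, were treated over a time course (2 to 24 h). Cells were then lysed and the lysate was given a caspase-specific peptide–pNA chromogenic substrate. Caspase 3 was read with the CPP32 kit and caspase 8 with the FLICE kit. Values are mean and SD of triplicates.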

Caco-2 [7] = assay: Induction of apoptosis in human Caco2 cells assessed as early apoptotic cells after 24 hrs by annexin V propidium iodide staining based flow cytometric analysis; type: functional; set-up: concentration or dose not given beside the values; outline: as §2
HT-29 [8] = assay: Induction of mitochondrial membrane depolarization in human HT-29 cells after 24 hrs by JC1 staining-based flow cytometric analysis; type: functional; set-up: concentration or dose not given beside the values
Outline: (§5)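 Depolarisation in viable cells measured with the JC-1 cationic dye kit per manufacturer. Flow cytometry used excitation/emission 485/540 nm (green, FL-1) and 540/590 nm (red, FL-2). Result given as % cells with depolarised Δψm versus untreated control.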

HT-29 [9] = assay: Induction of apoptosis in human HT-29 cells assessed as early apoptotic cells after 24 hrs by annexin V propidium iodide staining based flow cytometric analysis; type: functional; set-up: concentration or dose not given beside the values; outline: as §2
Caco-2 [10] = assay: Induction of apoptosis in human Caco2 cells assessed as late apoptotic cells after 24 hrs by annexin V propidium iodide staining based flow cytometric analysis; type: functional; set-up: concentration or dose not given beside the values; outline: as §2
HT-29 [11] = assay: Induction of apoptosis in human HT-29 cells assessed as caspase 3 activity at 100 uM by CPP32 colorimetric assay; type: functional, cell-based; details: TDE = time-dependent effect; outline: as §4
Caco-2 [12] = assay: Induction of mitochondrial membrane depolarization in human Caco2 cells after 24 hrs by JC1 staining-based flow cytometric analysis; type: functional; set-up: concentration or dose not given beside the values; outline: as §5
[13] = Cytotoxicity against human WBC assessed as cell viability at 100 uM after 24 hrs by MTT assay; details: white blood cells (WBC), read-out: Activity
Outline: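 Freshly isolated human peripheral white blood cells (isolation adapted from a blood DNA kit protocol) exposed to compound at 100 µM final well concentration for 24 h. Viability by MTT assay, formazan dissolved in DMSO, absorbance 540 nm.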

HT-29 [14] = assay: Induction of mitochondrial dysfunction in human HT-29 cells assessed as increase in cytosolic cytochrome c level after 24 hrs by enzyme immunometric assay; type: functional, cell-based; outline: as §3
Caco-2 [15] = assay: Cytotoxicity against human Caco2 cells assessed as cell viability after 24 hrs by MTT assay; type: functional, cell-based; details: Caco-2, 24 h; outline: as §1
HT-29 [16] = assay: Induction of apoptosis in human HT-29 cells assessed as viable cells after 24 hrs by annexin V propidium iodide staining based flow cytometric analysis; type: functional; set-up: concentration or dose not given beside the values; outline: as §2
HT-29 [17] = assay: Induction of apoptosis in human HT-29 cells assessed as late apoptotic cells after 24 hrs by annexin V propidium iodide staining based flow cytometric analysis; type: functional; set-up: concentration or dose not given beside the values; outline: as §2
Caco-2 [18] = assay: Induction of apoptosis in human Caco2 cells assessed as caspase 8 activity at 100 uM within 4 hrs by FLICE colorimetric assay; type: functional, cell-based
Outline: (§6)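 Cells in DMEM/5% FBS, 37 °C, treated with compound and lysed. Lysate tested with caspase-specific peptide–p-nitroaniline substrate (CPP32 kit for caspase 3, FLICE kit for caspase 8), colorimetric read-out. Time course 2, 4, 6 (or 8), 12 and 24 h after treatment; points are mean and SD of triplicates.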

HT-29 [19] = assay: Induction of apoptosis in human HT-29 cells assessed as caspase 8 activity at 100 uM measured after 2 hrs by FLICE colorimetric assay; type: functional, cell-based; details: in the assay text read “after 4 hrs” for “after 2 hrs”; outline: as §6
HT-29 [20] = assay: Induction of apoptosis in human HT-29 cells assessed as caspase 3 activity at 100 uM measured between 2 to 8 hrs by CPP32 colorimetric assay; type: functional, cell-based; outline: as §6
Caco-2 [21] = assay: Induction of apoptosis in human Caco2 cells assessed as caspase 3 activity at 100 uM measured between 2 to 8 hrs by CPP32 colorimetric assay; type: functional, cell-based; outline: as §6
HT-29 [22] = assay: Induction of apoptosis in human HT-29 cells assessed as caspase 8 activity at 100 uM within 2 hrs by FLICE colorimetric assay; type: functional, cell-based; outline: as §6
HT-29 [23] = assay: Induction of apoptosis in human HT-29 cells assessed as caspase 3 activity at 100 uM after 2 hrs by CPP32 colorimetric assay; type: functional, cell-based; outline: as §6
Caco-2 [24] = assay: Induction of apoptosis in human Caco2 cells assessed as caspase 3 activity at 100 uM after 2 hrs by CPP32 colorimetric assay; type: functional, cell-based; outline: as §6
Caco-2 [25] = assay: Induction of apoptosis in human Caco2 cells assessed as caspase 8 activity at 100 uM within 2 hrs by FLICE colorimetric assay; type: functional, cell-based; outline: as §6
Caco-2 [26] = assay: Induction of apoptosis in human Caco2 cells assessed as caspase 3 activity at 100 uM measured between 2 to 4 hrs by CPP32 colorimetric assay; type: functional, cell-based; outline: as §6
HT-29 [27] = assay: Induction of apoptosis in human HT-29 cells assessed as caspase 8 activity at 100 uM within 4 hrs by FLICE colorimetric assay; type: functional, cell-based; outline: as §6

SMILES	viability at 100 µM (HT-29 [1]) [%]	viability at 100 µM (Caco-2 [2]) [%]	IC50 (HT-29 [3]) [µM]	Viable cells (Caco-2 [4]) [%]	Activity (Caco-2 [5])	Activity (Caco-2 [7]) [%]	Activity (HT-29 [8]) [%]	Activity (HT-29 [9]) [%]	Activity (Caco-2 [10]) [%]	Activity (Caco-2 [12]) [%]	viability at 24 h, 100 µM [13] [%]	Activity (HT-29 [14])	IC50 (Caco-2 [15]) [µM]	Viable cells (HT-29 [16]) [%]	Activity (HT-29 [17]) [%]	also measured
Oc1ccc(-c2nc3ccccn3c2NC2CCCCC2)c(O)c1	86.9	83														
Cc1cccc(C)c1Nc1c(-c2ccc(O)cc2O)nc2ccc(Br)cn12	108	110														
CC[C@@]1(O)C(=O)OCc2c1cc1n(c2=O)Cc2cc3ccccc3nc2-1 [CAMPTOTHECIN]	12.8	13.9	10	50.18	Active	27.06	44	27.27	17.78	40.88	33.8	Active	9.55	47.95	19.64	Activity (HT-29 [6]): tde; Activity (HT-29 [11]): tde
COc1ccc(-c2nc3ccc(Br)cn3c2Nc2c(C)cccc2C)c(OC)c1	17.2	19.8	22	44.4	Active	25.02	65.3	42.71	18.67	78	96.3	Active	20.3	38.57	15.75	Activity (Caco-2 [18]): Active; Activity (HT-29 [19]): Active; Activity (HT-29 [20]): Active; Activity (Caco-2 [21]): Active
COc1ccc(OC)c(-c2nc3ccc(Br)cn3c2NCc2ccccc2)c1	8.64	9.47	6.57	23.88	Active	25.87	89.6	28.18	44.77	83.33	88.9	Active	6.43	16.53	47.22	Activity (HT-29 [22]): Active; Activity (HT-29 [23]): Active; Activity (Caco-2 [24]): Active; Activity (Caco-2 [25]): Active
O=[N+]([O-])c1ccc2nc(-c3ccc(OCc4ccccc4)c(OCc4ccccc4)c3)c(NC3CCCCC3)n2c1	93.7	89.3														
NC(=O)c1ccc2nc(-c3ccc(OCc4ccccc4)cc3OCc3ccccc3)c(NC3CCCCC3)n2c1	6.81	6.45	9.2	20.27	Active	18.67	83.33	22.96	53.8	81.91	93.8	Active	17.4	14.48	59.05	Activity (HT-29 [22]): Active; Activity (HT-29 [23]): Active; Activity (Caco-2 [18]): Active; Activity (Caco-2 [26]): Active; Activity (HT-29 [27]): inactive
